In the library only some 2.3% were active in any assay of this set; here they are far more common.
TRPC4 act: activators of mouse TRPC4 channel, primary screen, Fluo4 calcium, HEK293 TRPC4beta/mu-opioid cells. 310,000 compounds, 0.49% hits. Fluo4 calcium fluorescence; stronger effect = higher value. B-score at 10 µM. Short transient receptor potential channel 4 (Mus musculus), Q9QUQ5;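 active = B-score above 5 SD of library B-scores, and initial fluorescence ratio not above library mean plus 5 SD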;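 also: positive B-score marks a calcium rise read as TRPC4 activation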
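Assay system: HEK293 stable line with TRPC4beta plus mu-opioid receptor. Times: dye 45 min RT, read 110 s. Measured by: kinetic Fluo4 calcium fluorescence. Measure: B score of integrated ratio. Controls: assay buffer as low control, maximal DAMGO as high control.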
TRPC6 inh: mouse TRPC6 channel inhibitors, primary screen, cell-based, HEK293, membrane potential dye | Short transient receptor potential channel 6 (Mus musculus), Q61143 | ACh-evoked depolarization; stronger effect = lower value | B-score at 10 µM | 310,000 compounds, 1.1% hits | AID 2553, 2010;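 active = B-score under library mean minus 3 SD, initial fluorescence not abnormally high, positive integrated signal ratio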;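 also: B-score derived from integrated fluorescence ratio over the kinetic read; more negative B-score means stronger inhibition of depolarization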
TRPC4 block: inhibitors of mouse TRPC4 channel, primary screen, Fluo4 calcium, HEK293 TRPC4beta/mu-opioid cells | Short transient receptor potential channel 4 (Mus musculus), Q9QUQ5 | DAMGO-evoked Fluo4 calcium flux; stronger effect = lower value | B-score at 10 µM | 300,000 compounds, 0.39% hits;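 active = B-score over 3 SD under the library average, no early fluorescence shift, positive overall ratio signal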
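Assay system – HEK293 line stably carrying TRPC4beta and mu-opioid receptor · Doses – single dose · Detection – Fluo4 calcium-dye fluorescence, kinetic read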
TRPC4 PAM: positive allosteric modulators of TRPC4, primary screen, cell-based, mouse TRPC4beta, HEK293 mu-opioid, Fluo-4 calcium. Short transient receptor potential channel 4 (Mus musculus), Q9QUQ5. DAMGO EC20, Fluo-4 Ca2+ flux; stronger effect = higher value. B-score at 10 µM. 310,000 compounds, 0.42% hits;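 active = B-score of calcium response area above 5 SD of library B-scores, with initial fluorescence ratio within 5 SD of library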;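 also: B-score of integrated fluorescence ratio over time as area under calcium response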
TRPC6 activator: mouse TRPC6 channel activators, primary screen, cell-based, HEK293, membrane potential dye. B-score at 10 µM. 310,000 compounds, 0.13% hits. HEK293-TRPC6 membrane potential dye fluorescence; stronger effect = higher value;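 active = B-score of the integrated fluorescence ratio above library mean plus 3 SD, and starting fluorescence ratio within library mean plus 5 SD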;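 also: higher score means more depolarization so channel activation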
TRPC4 sel inh 2: second check of whether TRPC6 inhibitors also affect mouse TRPC4; HEK293 TRPC4/MOR, membrane potential dye fluorescence; channel activated by saturating DAMGO dose; shares compounds with TRPC6 inh; inhibition, % at 10 µM; AID 2776; 920 compounds, 42% hits;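 active = compounds whose fluorescence signal differed from control wells by over 3 SD, either direction, in both duplicate plates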
TRPC4 spec: mouse TRPC4 modulation by TRPC6 hits, confirmation, selectivity assay for TRPC6 inhibitor project, cell-based, HEK293 TRPC4/mu-opioid, membrane potential dye. shares compounds with TRPC6 inh. membrane potential fluorescence. activity change, negative = inhibition, % at 10 µM. 920 compounds, 61% hits. AID 2777, 2010;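 active = rise or fall in signal beyond 3 SD of buffer-only wells in both replicate plates, either sign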;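 also: integrated kinetic ratio of fluorescence range over baseline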
HEK293 counter 2: nonspecific membrane potential effects, parental HEK293, confirmation, counter-screen for TRPC6 inhibitor project, cell-based, second counter screen. shares compounds with TRPC6 inh. parental HEK293 membrane potential dye fluorescence; maximal acetylcholine challenge after compound addition. signal change vs control, % at 10 µM. 920 compounds, 31% hits;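 active = membrane potential signal moving either way by over 3 SD of the maximum-effect control, in both duplicate plates, meaning non-specific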
HEK293 counter: membrane potential modulation in parental HEK293, confirmation, counter-screen for TRPC6 inhibitor project, cell-based | shares compounds with TRPC6 inh | parental HEK293 membrane potential dye fluorescence | membrane potential signal change, % at 10 µM | 920 compounds, 60% hits | AID 2780, 2010;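 active = membrane potential signal shifting up or down by more than 3 SD of buffer-only wells, on both duplicate plates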
TRPC6 inh conf: mouse TRPC6 channel inhibitors, confirmation, HEK293 cells, membrane potential dye, duplicate; shares compounds with TRPC6 inh; ACh-evoked depolarization; inhibition, % at 10 µM; 3,300 compounds, 43% hits; AID 488960, 2010;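 active = fluorescence ratio falls more than 5 SD below the full-stimulation control mean, in both duplicate runs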;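 also: integrated fluorescence ratio of peak minus minimum over baseline after agonist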
TRPC6 act conf: mouse TRPC6 channel activators, confirmation, HEK293 cells, membrane potential dye, duplicate; shares compounds with TRPC6 inh; HEK293-TRPC6 membrane potential dye fluorescence, FDSS; activation, % at 10 µM; 2,800 compounds, 11% hits; AID 488961, 2010;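 active = ratio signal rise beyond 5 SD above unstimulated control wells' mean, seen in both duplicate runs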;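 also: plate controls were buffer EC0 wells for no effect and acetylcholine ECmax response for full effect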
* marks the source's active call; other numbers are inactive results.

For Cc1ccc2nc3ccc(N4CCCC4)nn3c(=O)c2c1 the results were TRPC4 act inactive, TRPC6 inh -6.9*, TRPC4 block inactive, TRPC4 PAM inactive, TRPC6 activator inactive, TRPC4 sel inh 2 inactive, TRPC4 spec -25%*, HEK293 counter 2 42%*, HEK293 counter -324%*, TRPC6 inh conf inactive and TRPC6 act conf inactive.
For c1ccc(-n2ncc3c(N4CCC5(CC4)OCCO5)ncnc32)cc1 the results were TRPC4 act inactive, TRPC6 inh -7.7*, TRPC4 block inactive, TRPC4 PAM inactive, TRPC6 activator inactive, TRPC4 sel inh 2 inactive, TRPC4 spec inactive, HEK293 counter 2 220%*, HEK293 counter inactive, TRPC6 inh conf inactive and TRPC6 act conf inactive.
Cc1cccc(-c2sc(Nc3ccccc3)n[n+]2-c2ccc(F)cc2)c1 was read as TRPC4 act inactive, TRPC6 inh inactive, TRPC4 block inactive, TRPC4 PAM inactive and TRPC6 activator inactive.
Screening COc1ccc(-c2csc(N(CCCN(C)C)C(=O)c3ccc(C(C)(C)C)cc3)n2)cc1 returned TRPC4 act inactive, TRPC6 inh inactive, TRPC4 block inactive, TRPC4 PAM inactive and TRPC6 activator inactive.
COc1ccc2c(C(=O)c3ccc(Cl)cc3)n(CCCC(N)=O)[n+]([O-])c2c1 was read as TRPC4 act inactive, TRPC6 inh inactive, TRPC4 block inactive, TRPC4 PAM inactive and TRPC6 activator inactive.
Cc1cc(=O)c2ccc(C(F)(F)F)cc2[nH]1 was read as TRPC4 act inactive, TRPC6 inh inactive, TRPC4 block inactive, TRPC4 PAM inactive and TRPC6 activator inactive.
O=c1cc(C(F)(F)F)[nH]c2ccc(C(F)(F)F)cc12 was read as TRPC4 act inactive, TRPC6 inh -7*, TRPC4 block inactive, TRPC4 PAM inactive, TRPC6 activator inactive, TRPC4 sel inh 2 inactive, TRPC4 spec 15%*, HEK293 counter 2 inactive, HEK293 counter 11%* and TRPC6 inh conf 105%*.
`CCN(CC)CCNC(=O)COc1ccc(OC)cc1` gave TRPC4 act inactive, TRPC6 inh inactive, TRPC4 block inactive, TRPC4 PAM inactive and TRPC6 activator inactive.

High-throughput results as filed in PubChem.
